Assay results published in ChEMBL document CHEMBL5649168, “Discovery of a selective catalytic p300/CBP inhibitor that targets lineage-specific tumours” (Nature, 2017).
Active and inactive are the calls of the source. The calls are words filed in the database; no cut-off is given here.

How the values were obtained:
MM1.S = experiment: Antiproliferative activity against human MM1.S cells assessed as inhibition of cell viability incubated for 3 to 5 days by Celltiter-Glo luminescent assay; type: functional, cell-based
[1] = target: Death-associated protein kinase 3 (Homo sapiens, UniProt O43293); experiment: Inhibition of ZIPK (unknown origin)
RCK8 = experiment: Antiproliferative activity against human RCK8 cells assessed as inhibition of cell viability incubated for 3 to 5 days by Celltiter-Glo luminescent assay; type: functional, cell-based
[2] = target: Bromodomain-containing protein 3 (Homo sapiens, UniProt Q15059); experiment: Inhibition of BRD3 (unknown origin)
OCI-Ly7 = experiment: Antiproliferative activity against human OCILY7 cells assessed as inhibition of cell viability incubated for 3 to 5 days by Celltiter-Glo luminescent assay; type: functional, cell-based
NU-DHL-1 = experiment: Antiproliferative activity against human NU-DHL-1 cells assessed as inhibition of cell viability incubated for 3 to 5 days by Celltiter-Glo luminescent assay; type: functional, cell-based
cells = settings: Homo sapiens, MINO
U-2973 = experiment: Antiproliferative activity against human U-2973 cells assessed as inhibition of cell viability incubated for 3 to 5 days by Celltiter-Glo luminescent assay; type: functional, cell-based
MeWo = experiment: Antiproliferative activity against human MeWo cells assessed as inhibition of cell viability incubated for 3 to 5 days by Celltiter-Glo luminescent assay; type: functional, cell-based
DU-4475 = experiment: Antiproliferative activity against human DU-4475 cells assessed as inhibition of cell viability incubated for 3 to 5 days by Celltiter-Glo luminescent assay; type: functional, cell-based
SU-DHL-5 = experiment: Antiproliferative activity against human SuDHL5 cells assessed as inhibition of cell viability incubated for 3 to 5 days by Celltiter-Glo luminescent assay; type: functional, cell-based
THP-1 = experiment: Antiproliferative activity against human THP-1 cells assessed as inhibition of cell viability incubated for 3 to 5 days by Celltiter-Glo luminescent assay; type: functional, cell-based
NCI-H838 = experiment: Antiproliferative activity against human NCI-H838 cells assessed as inhibition of cell viability incubated for 3 to 5 days by Celltiter-Glo luminescent assay; type: functional, cell-based
BJAB = experiment: Antiproliferative activity against human BJAB cells assessed as inhibition of cell viability incubated for 3 to 5 days by Celltiter-Glo luminescent assay; type: functional, cell-based
Granta-519 = experiment: Antiproliferative activity against human Granta-519 cells assessed as inhibition of cell viability incubated for 3 to 5 days by Celltiter-Glo luminescent assay; type: functional, cell-based
[3] = target: Vascular endothelial growth factor receptor 2 (Homo sapiens, UniProt P35968); experiment: Inhibition of Kdr (unknown origin)
[4] = target: Protein kinase C zeta type (Homo sapiens, UniProt Q05513); experiment: Inhibition of PKCzeta (unknown origin)
LuCaP-77 CR cell [5] = settings: Homo sapiens, dose 100.0 mg/kg, time 7.0 day
NCI-H522 = experiment: Antiproliferative activity against human NCI-H522 cells assessed as inhibition of cell viability incubated for 3 to 5 days by Celltiter-Glo luminescent assay; type: functional, cell-based
NCI-H211 = experiment: Antiproliferative activity against human NCI-H211 cells assessed as inhibition of cell viability incubated for 3 to 5 days by Celltiter-Glo luminescent assay; type: functional, cell-based
[6] = AUC in CB17 SCID mouse xenografted with LuCaP-77 CR cell at 100 mg/kg, ip administered for 7 days; type: ADME, organism-based; settings: in vivo, time 7 day
[7] = target: T1, CREB-binding protein/Histone acetyltransferase p300 (Homo sapiens, UniProt Q09472+Q92793); experiment: Inhibition of p300/CBP in human 22Rv1 cells assessed as reduction in H3K9Ac level incubated for 3 hrs by Hoechst 33342 staining based high content microscopy analysis; type: cell-based
T1 sequence (Q09472 whole entry, looked up): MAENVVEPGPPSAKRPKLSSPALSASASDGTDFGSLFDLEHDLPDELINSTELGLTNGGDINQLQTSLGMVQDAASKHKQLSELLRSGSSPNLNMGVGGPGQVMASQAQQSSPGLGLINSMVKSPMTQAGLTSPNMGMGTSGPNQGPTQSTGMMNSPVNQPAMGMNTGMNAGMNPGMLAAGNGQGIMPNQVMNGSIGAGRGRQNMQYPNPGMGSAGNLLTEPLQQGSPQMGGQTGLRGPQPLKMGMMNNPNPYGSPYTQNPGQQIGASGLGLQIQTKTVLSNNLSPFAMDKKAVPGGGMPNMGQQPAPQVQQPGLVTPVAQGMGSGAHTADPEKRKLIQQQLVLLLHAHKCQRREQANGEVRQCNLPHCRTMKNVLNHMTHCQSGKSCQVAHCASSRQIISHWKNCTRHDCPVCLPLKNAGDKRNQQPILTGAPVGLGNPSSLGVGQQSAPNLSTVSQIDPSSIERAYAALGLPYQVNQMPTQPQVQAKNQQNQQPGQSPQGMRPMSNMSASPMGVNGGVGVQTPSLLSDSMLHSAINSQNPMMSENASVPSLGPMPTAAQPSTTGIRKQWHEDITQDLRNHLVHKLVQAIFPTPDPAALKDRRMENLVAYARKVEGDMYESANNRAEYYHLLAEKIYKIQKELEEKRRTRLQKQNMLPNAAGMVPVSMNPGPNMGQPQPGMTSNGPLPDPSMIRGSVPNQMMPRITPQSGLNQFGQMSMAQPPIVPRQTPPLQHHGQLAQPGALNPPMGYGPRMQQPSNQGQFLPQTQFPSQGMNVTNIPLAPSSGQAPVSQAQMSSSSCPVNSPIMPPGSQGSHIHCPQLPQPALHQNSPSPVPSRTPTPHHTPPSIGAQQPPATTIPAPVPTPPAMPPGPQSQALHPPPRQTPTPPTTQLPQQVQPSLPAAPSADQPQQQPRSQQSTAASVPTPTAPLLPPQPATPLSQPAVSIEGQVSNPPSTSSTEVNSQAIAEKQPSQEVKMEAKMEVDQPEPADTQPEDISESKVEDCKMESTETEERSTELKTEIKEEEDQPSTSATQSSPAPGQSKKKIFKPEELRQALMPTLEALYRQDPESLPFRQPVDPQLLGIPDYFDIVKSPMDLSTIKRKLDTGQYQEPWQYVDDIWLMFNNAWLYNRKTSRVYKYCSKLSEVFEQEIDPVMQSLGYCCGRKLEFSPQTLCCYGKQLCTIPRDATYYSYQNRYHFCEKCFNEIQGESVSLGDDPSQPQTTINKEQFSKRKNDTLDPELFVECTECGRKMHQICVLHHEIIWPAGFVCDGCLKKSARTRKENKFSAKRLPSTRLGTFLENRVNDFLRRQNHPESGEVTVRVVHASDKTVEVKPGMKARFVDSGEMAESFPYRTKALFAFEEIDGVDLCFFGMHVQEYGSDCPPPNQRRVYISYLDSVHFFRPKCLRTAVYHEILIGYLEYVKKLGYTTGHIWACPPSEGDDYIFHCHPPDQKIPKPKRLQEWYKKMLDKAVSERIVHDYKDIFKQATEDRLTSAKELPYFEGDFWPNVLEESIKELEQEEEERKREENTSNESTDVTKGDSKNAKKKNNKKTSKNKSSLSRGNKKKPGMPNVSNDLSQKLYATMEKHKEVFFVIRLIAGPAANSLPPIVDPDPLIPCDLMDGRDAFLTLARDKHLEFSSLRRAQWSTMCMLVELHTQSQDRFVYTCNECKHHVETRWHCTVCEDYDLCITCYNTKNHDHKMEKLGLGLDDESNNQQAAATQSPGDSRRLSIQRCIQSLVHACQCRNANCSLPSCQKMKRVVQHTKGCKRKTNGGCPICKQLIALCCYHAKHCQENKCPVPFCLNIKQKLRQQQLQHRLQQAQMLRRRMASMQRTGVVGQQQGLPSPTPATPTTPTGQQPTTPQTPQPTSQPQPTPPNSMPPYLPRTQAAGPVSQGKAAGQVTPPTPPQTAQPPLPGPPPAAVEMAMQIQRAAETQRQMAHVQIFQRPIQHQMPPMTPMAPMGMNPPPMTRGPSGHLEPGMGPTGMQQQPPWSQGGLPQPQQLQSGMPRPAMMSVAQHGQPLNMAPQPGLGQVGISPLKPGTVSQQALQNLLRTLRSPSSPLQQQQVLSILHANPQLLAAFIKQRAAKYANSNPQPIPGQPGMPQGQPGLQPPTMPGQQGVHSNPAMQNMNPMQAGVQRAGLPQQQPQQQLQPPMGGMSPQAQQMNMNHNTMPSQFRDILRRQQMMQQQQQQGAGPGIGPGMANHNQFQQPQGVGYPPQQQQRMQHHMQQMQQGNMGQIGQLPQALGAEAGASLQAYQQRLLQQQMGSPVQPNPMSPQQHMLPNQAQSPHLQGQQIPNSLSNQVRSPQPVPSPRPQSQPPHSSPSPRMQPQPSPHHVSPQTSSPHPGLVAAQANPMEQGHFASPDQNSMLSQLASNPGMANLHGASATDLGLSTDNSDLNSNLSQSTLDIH
T1 sequence (Q92793 whole entry, looked up): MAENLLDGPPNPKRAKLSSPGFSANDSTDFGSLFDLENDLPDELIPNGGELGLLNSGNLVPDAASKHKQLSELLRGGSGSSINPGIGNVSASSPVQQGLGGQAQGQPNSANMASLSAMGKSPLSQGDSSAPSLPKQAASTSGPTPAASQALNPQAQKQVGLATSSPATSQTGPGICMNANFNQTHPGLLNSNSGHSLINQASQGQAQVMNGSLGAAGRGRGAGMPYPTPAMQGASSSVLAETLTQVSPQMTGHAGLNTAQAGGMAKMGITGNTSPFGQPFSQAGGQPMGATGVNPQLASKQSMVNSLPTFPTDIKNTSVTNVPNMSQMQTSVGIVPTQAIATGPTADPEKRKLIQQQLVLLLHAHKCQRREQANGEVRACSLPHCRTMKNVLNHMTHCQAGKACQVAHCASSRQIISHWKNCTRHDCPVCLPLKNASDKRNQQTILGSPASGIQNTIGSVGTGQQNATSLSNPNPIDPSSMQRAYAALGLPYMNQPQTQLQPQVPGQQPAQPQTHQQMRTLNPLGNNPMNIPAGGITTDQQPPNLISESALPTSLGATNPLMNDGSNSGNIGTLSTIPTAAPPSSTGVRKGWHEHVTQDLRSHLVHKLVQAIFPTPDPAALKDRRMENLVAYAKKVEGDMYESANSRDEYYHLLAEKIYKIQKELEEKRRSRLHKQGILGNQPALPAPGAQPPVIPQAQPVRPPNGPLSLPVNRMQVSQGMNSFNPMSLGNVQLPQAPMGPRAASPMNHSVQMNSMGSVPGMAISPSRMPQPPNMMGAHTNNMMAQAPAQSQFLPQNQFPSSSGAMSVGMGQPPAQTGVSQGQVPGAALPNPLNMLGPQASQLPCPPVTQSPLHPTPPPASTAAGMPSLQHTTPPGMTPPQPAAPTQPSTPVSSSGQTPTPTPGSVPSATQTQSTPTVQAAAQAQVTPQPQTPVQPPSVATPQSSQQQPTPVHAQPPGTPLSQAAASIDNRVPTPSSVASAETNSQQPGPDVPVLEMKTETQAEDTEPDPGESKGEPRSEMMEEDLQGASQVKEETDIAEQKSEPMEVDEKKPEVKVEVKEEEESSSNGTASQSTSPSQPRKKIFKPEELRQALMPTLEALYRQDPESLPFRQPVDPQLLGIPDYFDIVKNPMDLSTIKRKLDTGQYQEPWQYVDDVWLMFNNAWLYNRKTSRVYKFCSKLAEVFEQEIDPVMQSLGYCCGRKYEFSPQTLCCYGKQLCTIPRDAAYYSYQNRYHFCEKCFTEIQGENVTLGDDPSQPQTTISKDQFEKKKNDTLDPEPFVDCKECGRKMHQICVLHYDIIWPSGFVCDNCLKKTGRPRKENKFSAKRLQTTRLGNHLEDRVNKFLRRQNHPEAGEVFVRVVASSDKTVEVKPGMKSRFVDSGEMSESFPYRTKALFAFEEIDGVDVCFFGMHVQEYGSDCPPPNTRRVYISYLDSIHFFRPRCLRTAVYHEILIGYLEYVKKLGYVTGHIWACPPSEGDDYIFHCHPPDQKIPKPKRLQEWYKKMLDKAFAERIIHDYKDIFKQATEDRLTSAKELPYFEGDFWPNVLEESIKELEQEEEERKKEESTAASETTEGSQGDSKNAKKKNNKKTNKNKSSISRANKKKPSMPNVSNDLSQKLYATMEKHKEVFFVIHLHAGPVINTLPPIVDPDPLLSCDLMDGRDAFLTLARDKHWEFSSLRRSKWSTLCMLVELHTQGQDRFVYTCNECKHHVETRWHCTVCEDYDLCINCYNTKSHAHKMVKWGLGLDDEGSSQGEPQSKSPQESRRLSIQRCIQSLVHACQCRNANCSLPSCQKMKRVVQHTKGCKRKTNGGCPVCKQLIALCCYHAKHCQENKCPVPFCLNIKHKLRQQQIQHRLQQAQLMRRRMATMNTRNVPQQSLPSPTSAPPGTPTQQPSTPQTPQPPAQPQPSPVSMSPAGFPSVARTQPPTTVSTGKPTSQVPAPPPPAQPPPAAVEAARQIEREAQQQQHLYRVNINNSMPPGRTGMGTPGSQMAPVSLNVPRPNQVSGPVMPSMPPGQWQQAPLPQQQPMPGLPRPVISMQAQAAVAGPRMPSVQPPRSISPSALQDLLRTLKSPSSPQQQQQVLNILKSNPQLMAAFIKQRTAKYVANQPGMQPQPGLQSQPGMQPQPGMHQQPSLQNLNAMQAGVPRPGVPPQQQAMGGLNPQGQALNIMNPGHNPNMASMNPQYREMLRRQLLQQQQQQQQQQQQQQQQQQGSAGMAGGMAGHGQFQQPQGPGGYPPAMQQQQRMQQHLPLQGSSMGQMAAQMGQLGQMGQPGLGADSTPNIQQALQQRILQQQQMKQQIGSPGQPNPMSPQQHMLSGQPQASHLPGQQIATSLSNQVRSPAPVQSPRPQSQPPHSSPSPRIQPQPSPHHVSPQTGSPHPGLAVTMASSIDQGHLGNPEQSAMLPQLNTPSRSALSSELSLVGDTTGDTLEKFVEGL
How it was run: (§1)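 Cells received an 8-point half-log dilution series from 10 µM. They were then fixed in 10% formaldehyde (10 min, RT), permeabilised with 0.1% Triton X-100 and blocked with 1% BSA for 1 h. Primary antibodies were applied overnight at 4 °C, followed by Alexa488 anti-rabbit, Alexa555 anti-mouse and Hoechst 33342 for 1 h. Fifteen fields per well were imaged and average mean intensity taken. EC50 came from a sigmoidal fit.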

SET-2 = experiment: Antiproliferative activity against human SET2 cells assessed as inhibition of cell viability incubated for 3 to 5 days by Celltiter-Glo luminescent assay; type: functional, cell-based
[8] = target: Serine/threonine-protein kinase 4 (Homo sapiens, UniProt Q13043); experiment: Inhibition of MST1 (unknown origin)
LuCaP-77 CR cell [9] = settings: Homo sapiens, dose 100.0 mg/kg, time 7.0 day; remark: listed apart in the source
Jurkat = experiment: Antiproliferative activity against human Jurkat cells assessed as inhibition of cell viability incubated for 3 to 5 days by Celltiter-Glo luminescent assay; type: functional, cell-based
[10] = Cmax in CB17 SCID mouse xenografted with LuCaP-77 CR cell at 100 mg/kg, ip administered for 7 days; type: ADME, organism-based; settings: in vivo, time 7 day
[11] = target: Dual specificity mitogen-activated protein kinase kinase 1 (Homo sapiens, UniProt Q02750); experiment: Inhibition of MEK1 (unknown origin)
[12] = target: Tyrosine-protein kinase Fyn (Homo sapiens, UniProt P06241); experiment: Inhibition of Fyn (unknown origin)
SKM-1 = experiment: Antiproliferative activity against human SKM-1 cells assessed as inhibition of cell viability incubated for 3 to 5 days by Celltiter-Glo luminescent assay; type: functional, cell-based
Kasumi 1 = experiment: cells; settings: Homo sapiens
[13] = target: Cyclin-dependent kinase 11B (Homo sapiens, UniProt P21127); experiment: Inhibition of CDK11 (unknown origin)
[14] = Inhibition of CDK7/Cyclin H (unknown origin); design: species or system Homo sapiens
GA-10 = experiment: Antiproliferative activity against human GA-10 cells assessed as inhibition of cell viability incubated for 3 to 5 days by Celltiter-Glo luminescent assay; type: functional, cell-based
NCI-H1836 = experiment: Antiproliferative activity against human NCI-H1836 cells assessed as inhibition of cell viability incubated for 3 to 5 days by Celltiter-Glo luminescent assay; type: functional, cell-based
NCI-H661 = experiment: Antiproliferative activity against human NCI-H661 cells assessed as inhibition of cell viability incubated for 3 to 5 days by Celltiter-Glo luminescent assay; type: functional, cell-based
[15] = Tmax in CB17 SCID mouse xenografted with LuCaP-77 CR cell at 50 mg/kg, ip administered for 7 days; type: ADME, organism-based; settings: in vivo, time 7 day
Aurora kinase B = Aurora kinase B (Homo sapiens, UniProt Q96GD4); experiment: Inhibition of Aurora1 (unknown origin)
[16] = target: T1, CREB-binding protein/Histone acetyltransferase p300; experiment: Inhibition of p300/CBP in human 22Rv1 cells assessed as reduction in H3K18Ac level incubated for 1 hr by Hoechst 33342 staining based high content microscopy analysis; type: cell-based; how it was run: as §1
JVM-2 = experiment: Antiproliferative activity against human JVM-2 cells assessed as inhibition of cell viability incubated for 3 to 5 days by Celltiter-Glo luminescent assay; type: functional, cell-based
[17] = target: Tyrosine-protein kinase Lck (Homo sapiens, UniProt P06239); experiment: Inhibition of Lck (unknown origin)
[18] = target: Serine/threonine-protein kinase pim-1 (Homo sapiens, UniProt P11309); experiment: Inhibition of Pim1 (unknown origin)
Serine/threonine-protein kinase pim-1, sequence (P11309 whole entry): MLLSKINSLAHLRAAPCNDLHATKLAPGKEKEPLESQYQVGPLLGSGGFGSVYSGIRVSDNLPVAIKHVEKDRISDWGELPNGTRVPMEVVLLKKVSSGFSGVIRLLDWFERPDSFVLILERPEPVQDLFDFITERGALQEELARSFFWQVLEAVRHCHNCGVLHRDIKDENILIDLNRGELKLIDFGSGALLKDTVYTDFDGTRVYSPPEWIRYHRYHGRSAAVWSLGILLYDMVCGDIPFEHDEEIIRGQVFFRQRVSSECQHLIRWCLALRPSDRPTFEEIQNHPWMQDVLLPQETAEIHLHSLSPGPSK

CNC(=O)Nc1ccc2c(c1)CC[C@@]21OC(=O)N(CC(=O)N(Cc2ccc(F)cc2)[C@@H](C)C(F)(F)F)C1=O [A-485]
EC50 (MM1.S): 180 nM
IC50 [1]: > 10000 nM
EC50 (RCK8): 590 nM
IC50 [2]: > 10000 nM
EC50 (OCI-Ly7): 1810 nM
EC50 (NU-DHL-1): 530 nM
EC50 (cells): 530 nM
EC50 (U-2973): 660 nM
EC50 (MeWo): 2430 nM
EC50 (DU-4475): 670 nM
EC50 (SU-DHL-5): 760 nM
EC50 (THP-1): 3510 nM
EC50 (NCI-H838): 6990 nM
EC50 (BJAB): 280 nM
EC50 (Granta-519): 3280 nM
IC50 [3]: > 10000 nM
IC50 [4]: > 10000 nM
inhibition (LuCaP-77 CR cell [5]): inactive
EC50 (NCI-H522): 3520 nM
EC50 (NCI-H211): 1500 nM
AUC at 168 h [6]: 417 µg·h/mL
INH [7]: > 10 µM
EC50 (SET-2): 2010 nM
IC50 [8]: > 10000 nM
inhibition (LuCaP-77 CR cell [9]): inactive
EC50 (Jurkat): 4030 nM
Cmax [10]: 75.5 µg/mL
IC50 [11]: > 10000 nM
IC50 [12]: > 10000 nM
EC50 (SKM-1): 1340 nM
EC50 (Kasumi 1): 290 nM
IC50 [13]: > 10000 nM
IC50 [14]: > 10000 nM
EC50 (GA-10): 1060 nM
EC50 (NCI-H1836): > 10000 nM
EC50 (NCI-H661): 7660 nM
Tmax [15]: 3 h
IC50 (Aurora kinase B): > 10000 nM
INH [16]: 2.39 µM
EC50 (JVM-2): > 10000 nM
IC50 [17]: > 10000 nM
IC50 [18]: > 10000 nM
